Laboratory results as given in ChEMBL document CHEMBL4622838, “Deuteration of the farnesyl terminal methyl groups of δ-tocotrienol and its effects on the metabolic stability and ability of inducing G-CSF production” (Bioorg Med Chem, 2020).
The source made the active and inactive calls. The calls are words filed in the database; no cut-off is given here.

Key:
[1] = AUC (0 to last) in CD2F1 mouse at 50 mg/kg, iv measured up to 24 hrs; format: ADME, organism-based; design: dose 50 mg/kg, route intravenous, time 0 - last; settings: in vivo
Summary of the method: (§1)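 Single IV bolus in CD2F1 mice, emulsified in PBS with 33% PEG400 and 2% tween 80 (150 µL/mouse, 0.22 µm filtered), n = 4 per group. Retro-orbital blood into EDTA-K tubes at 0, 5, 10, 30 min and 1, 2, 4, 6, 12, 24 h. Plasma extracted with methanol/ascorbic acid plus heptane/BHT, internal standard, HPLC-fluorescence.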

[2] = Volume of distribution in CD2F1 mouse at 50 mg/kg, iv measured up to 24 hrs; format: ADME, organism-based; settings: in vivo
Summary of the method: (§2)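 Single IV bolus, 50 mg/Kg, emulsified in PBS with 33% PEG400 and 2% tween 80, 150 µL/mouse, filter-sterilized; n = 4 per group. Retro-orbital blood into EDTA potassium tubes at 0, 5, 10, 30 min, 1, 2, 4, 6, 12, 24 h. Plasma extracted with methanol (2% ascorbic acid) and heptane (1% BHT) plus internal standard; HPLC-fluorescence quantitation.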

[3] = Plasma concentration in CD2F1 mouse at 200 mg/kg, sc administered as single dose measured after 1 hr by HPLC-fluorescence analysis; format: ADME, organism-based
Summary of the method: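 Single subcutaneous dose of 200 mg/Kg in CD2F1 mice, emulsified in PBS with 5% tween 80 and filter-sterilized, n = 3–4. Retro-orbital blood drawn at 0 min to 24 h. Plasma mixed with internal standard, methanol containing 2% ascorbic acid and heptane containing 1% BHT. Upper layer dried under N₂, reconstituted in methanol and quantified by HPLC-fluorescence.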

[4] = Half life in mouse liver microsomes; format: ADME, Microsome
[5] = Intrinsic clearance in mouse liver microsomes; format: ADME, Microsome
Summary of the method: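 Mouse liver microsomes (5 mg protein/mL) in potassium phosphate buffer pH 7.4 with EDTA; compound 1 µM preincubated 30 min at 37 °C, reaction started with NADPH-generating system (NADP⁺, glucose-6-phosphate, MgCl₂, G6PDH); no-NADPH control. Sampled at 5, 15, 30 min into cold acetonitrile with internal standard; percent remaining measured; half-life and clearance calculated; n = 3.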

[6] = Metabolic stability in mouse live microsomes assessed as compound degradation in absence of NADPH; format: ADME, Liver, Microsome
Summary of the method: (§3)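 Mouse liver microsomes (5 mg protein/mL) in 0.2 M potassium phosphate, pH 7.4, with EDTA. Test compound at 1 µM preincubated 30 min at 37 °C, then started with an NADPH-generating system (NADP⁺, Glc-6-PO₄, MgCl₂, G6PDH); controls received buffer in place of NADPH. Sampled at 5, 15 and 30 min into cold acetonitrile containing GT3 internal standard. Percent remaining reported, n = 3.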

[7] = AUC (0 to infinity) in CD2F1 mouse at 50 mg/kg, iv measured up to 24 hrs; format: ADME, organism-based; design: dose 50 mg/kg, time infinity, route intravenous; settings: in vivo; summary of the method: as §1
[8] = AUC (0 to last) in CD2F1 mouse at 200 mg/kg, sc measured up to 24 hrs; format: ADME, organism-based; design: dose 200 mg/kg, route subcutaneous, time 0 - last; settings: in vivo
Summary of the method: as §1, with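 “SC injection” for “IV bolus”, “5%” for “33% PEG400 and 2%”, “(100” for “(150”, “7.5, 15,” for “5, 10,”, “6, 8,” for “6,”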

[9] = Cmax in CD2F1 mouse at 200 mg/kg, sc measured up to 24 hrs; format: ADME, organism-based; design: dose 200 mg/kg, route subcutaneous; settings: in vivo
Summary of the method: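 Single subcutaneous dose, 200 mg/Kg, emulsified in PBS with 5% tween 80, 100 µL/mouse, filter-sterilized; n = 4 per group. Retro-orbital blood into EDTA potassium tubes at 0, 7.5, 15, 30 min, 1, 2, 4, 6, 8, 12, 24 h; plasma at -80 °C. Heptane/methanol extraction with internal standard, HPLC-fluorescence; peak concentration taken from the concentration-time profile.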

[10] = Clearance in CD2F1 mouse at 50 mg/kg, iv measured up to 24 hrs; format: ADME, organism-based; settings: in vivo; summary of the method: as §2
[11] = Metabolic stability in mouse liver microsomes assessed as compound degradation at 1 uM preincubated for 30 mins followed by NADPH addition measured up to 30 mins by HPLC-UV analysis; format: ADME, Microsome; settings: 0.5 h; summary of the method: as §3
Mus musculus [12] = test: Induction of G-CSF production in CD2F1 mouse at 200 mg/kg, sc pretreated with ketoconazole after 24 hrs by G-CSF ELISA kit method; format: functional, organism-based
Summary of the method: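 CD2F1 mice received ketoconazole in corn oil (5 mg/250 µL/mouse) by oral gavage at 26, 14 and 2 h before drug. Drug then given subcutaneously at 200 mg/Kg in 5% tween 80/PBS, n = 3. Plasma collected at 8 and 24 h. G-CSF measured by ELISA in duplicate against a per-plate standard curve.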

Mus musculus [13] = test: Induction of G-CSF production in CD2F1 mouse at 200 mg/kg, sc by G-CSF ELISA kit method; format: functional, organism-based; settings: TDE = time-dependent effect
Summary of the method: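 CD2F1 mice, subcutaneous dose of 0.5 mM/Kg (200 mg/Kg) emulsified in PBS with 5% tween 80, n = 3–4. Blood taken into EDTA-K tubes at 8, 12, 24 and 48 h. Plasma spun at 1200 rpm, 15 min, 4 °C and held at −80 °C. G-CSF measured by mouse ELISA, each sample run in duplicate and averaged, with a standard curve on every plate.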

## [2H]C([2H])([2H])C(=CCC/C(C)=C/CC/C(C)=C/CC[C@]1(C)CCc2cc(O)cc(C)c2O1)C([2H])([2H])[2H]
[1]
  AUClast: 34213 ng·h/mL
[2]
  Vd: 21.3 L/kg
[3]
  concentration at 1 h: 800 to 1000 ng/mL
[4]
  t1/2: 2.642 h
[5]
  CLH: 3580 µL/min/mg
[6]
  Stability: Stable
[7]
  AUC: 35707 ng·h/mL
[8]
  AUClast: 11354 ng·h/mL
[9]
  Cmax: 970 ng/mL
[10]
  CL: 23.3 mL/min/kg
[11]
  Stability: Unstable

## CC(C)=CCC/C(C)=C/CC/C(C)=C/CC[C@]1(C)CCc2cc(O)cc(C)c2O1 [DELTA-TOCOTRIENOL]
[1]
  AUClast: 32804 ng·h/mL
[2]
  Vd: 20.7 L/kg
Mus musculus [12]
  Activity: Active
Mus musculus [12]; tested as the 2H-labelled form
  Activity: Active
[3]
  concentration at 1 h: 800 to 1000 ng/mL
[4]
  t1/2: 1.778 h
[5]
  CLH: 5260 µL/min/mg
[6]
  Stability: Stable
[7]
  AUC: 33456 ng·h/mL
[8]
  AUClast: 10314 ng·h/mL
[9]
  Cmax: 810 ng/mL
Mus musculus [13]
  Activity: Tde
Mus musculus [13]; tested as the 2H-labelled form
  Activity: Tde
[10]
  CL: 24.92 mL/min/kg
[11]
  Stability: Unstable
